The format of data set [1] is physicochemical. Conditions: solutions in aqueous media at pH < 7, prolonged periods (>1 week).
The test system of data set [2] is MDCK cells. As to the kind of experiment: Imaging of carbon monoxide in living cells with fluorescent probe COP-1. The format is cell-based, Canine. Conditions: 10 μM, at 8 and 37 °C, against respective iCORM (50 μM). The procedure, abridged: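 MDCK cells exposed at 37 °C and at 8 °C to test compound (10 μM) or to its CO-depleted product (iCORM, 50 μM) as comparator. Intracellular CO was detected with the CO-selective fluorescent probe COP-1, read as intracellular fluorescence.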

Consider `CC12C(=O)C(C)(C(c3ccccc3)=C1c1ccccc1)C1(Br)C(=O)N(CCNCCN)C(=O)C21.O=C(O)C(F)(F)F.O=C(O)C(F)(F)F` (centres unmarked) [oCOm-23], for which the “formation of the corresponding iCORM” value in data set [1] is on record as “no sign of the formation”. Also, the “CO delivery to cells / increased intracellular CO levels (COP-1)” value in data set [2] is given as “confirmed”.
